Activity calls are given as the source filed them. The rule behind the calls is not given here.
Experiments:
EMT6 [1] = test: Cytotoxicity against mouse EMT6 cells after 72 hrs by crystal violet staining; assay type: functional; settings: EMT6, 72 h, read-out: LD50 (the source's name)
[2] = Cytotoxicity against mouse PancO2 cells after 72 hrs by crystal violet staining; assay type: functional; settings: read-out: LD50 (the source's name)
[3] = Inhibition of human recombinant Trx1/TrxR assessed as reduction in number of free thiols from reduced insulin after 30 mins by insulin reduction assay
How it was run: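 At least seven compound concentrations. Incubated 30 min at 37 °C, stopped with 8 mM DTNB in 8 M guanidine HCl, A412. IC50 from four-parameter logistic fit. Triplicates, mean ± SD, n ≥ 3.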

[4] = Chemical stability of the compound; assay type: physicochemical
Mus musculus [5] = test: Toxicity in mouse EMT6 cells allografted BALB/c mouse assessed as mortality at 40 to 80 mg/kg, ip qd for 7 days; assay type: organism-based; set-up: dose 40-80 mg/kg, route intraperitoneal; settings: in vivo, 168 h
How it was run: (§1)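 BALB/c mice, 8−12 weeks old, inoculated sc with 3.5 × 10^5 EMT6 cells into the depilated right thigh. Intraperitoneal dosing in DMSO began on day 7, when tumors reached a longer diameter of 5−7 mm, and was given daily. Controls received ip DMSO. Tumor volume was followed by calipers as longer × shorter²/2. Survival and body weight were monitored.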

Mus musculus [6] = test: Toxicity in mouse EMT6 cells allografted BALB/c mouse assessed as change in body weight at 40 to 80 mg/kg, ip qd for 7 days; assay type: organism-based; set-up: dose 40-80 mg/kg, route intraperitoneal; settings: in vivo, 168 h; how it was run: as §1
K562 = test: Cytotoxicity against human K562 cells after 72 hrs by MTT assay; assay type: functional; settings: K562, 72 h, read-out: LD50 (the source's name)
How it was run: (§2)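 Suspension cells were grown in RPMI-1640 with 10% heat-inactivated FBS and exposed to compound for 72 h with DMSO ≤1%. MTT (5 mg/mL solution) was added for 4 h, then plates were centrifuged, cells lysed in DMSO and read at A570. Viability is % of solvent controls, background-corrected; n ≥ 3.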

Raji [7] = test: Cytotoxicity against human Raji cells after 72 hrs by MTT assay; assay type: functional; settings: read-out: LD50 (the source's name); how it was run: as §2
Ramos = test: Cytotoxicity against human Ramos cells after 72 hrs by MTT assay; assay type: functional; settings: read-out: LD50 (the source's name); how it was run: as §2
[8] = Cytotoxicity against mouse B78 cells after 72 hrs by crystal violet staining; assay type: functional; settings: B78, 72 h, read-out: LD50 (the source's name)
CT26 = test: Cytotoxicity against wild type mouse CT26 cells after 72 hrs by crystal violet staining; assay type: functional; settings: CT26, 72 h, read-out: LD50 (the source's name)
[9] = Chemical stability of the compound in 0.01 M PBS buffer at pH 7.4 after 5 hrs by RP-HPLC analysis; assay type: physicochemical; settings: read-out: Stability
How it was run: (§3)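 Stock in DMSO (5 mg/mL) diluted about 100-fold into 0.01 M PBS pH 7.4 prewarmed to 37 °C, then held at 37 °C for up to 7 days. At each time point, 100 μL aliquots were mixed with 200 μL ethanol, chilled at 4 °C for 15 min, centrifuged and stored at −20 °C. Samples were quantified by RP-HPLC (C18, acetonitrile/water, 230 nm) against standard curves of at least five dilutions. Triplicates, n = 3.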

[10] = Chemical stability of the compound in 0.01 M PBS buffer at pH 7.4 after 4 days by RP-HPLC analysis; assay type: physicochemical; settings: pH 7.4, 96 h; how it was run: as §3
[11] = Solubility of the compound in biological media; assay type: ADME
[12] = Chemical stability of the compound in 0.01 M PBS buffer at pH 7.4 after 7 days by RP-HPLC analysis; assay type: physicochemical; settings: pH 7.4, 168 h; how it was run: as §3
T-24 = test: Cytotoxicity against human T24 cells after 72 hrs by crystal violet staining; assay type: functional; settings: T-24, 72 h, read-out: LD50 (the source's name)
[13] = Cytotoxicity against mouse bone marrow cells after 72 hrs by XTT assay; assay type: cell-based, Bone marrow cell; settings: read-out: LD50
How it was run: (§4)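 hPBMC were isolated from healthy donors on Histopaque 1077 and kept in RPMI. Bone marrow came from female BALB/c mice and was cultured in Iscove's medium with 10% FBS and 100 U IL-3. After compound exposure, cells got XTT at 0.3 mg/mL for 4 h, read at A490 against 690 nm. Viability is % of DMSO controls; n ≥ 3.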

[14] = Cytotoxicity against mouse MEF cells; assay type: cell-based; settings: read-out: LD50 (the source's name)
How it was run: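 Fibroblasts came from BALB/c embryos at E13.5 by 0.2% trypsin digestion at 37 °C for 10 min and were cultured in DMEM. Viability is % of solvent controls with DMSO ≤1%; n ≥ 3.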

[15] = Cytotoxicity against human PBMC cells after 72 hrs by XTT assay; assay type: cell-based; settings: read-out: LD50; how it was run: as §4
[16] = biological target: T1, Thioredoxin (Homo sapiens) (UniProt P10599); test: Binding affinity to human recombinant Trx-1 expressed in Escherichia coli by mass spectrometry analysis
T1 sequence (whole entry): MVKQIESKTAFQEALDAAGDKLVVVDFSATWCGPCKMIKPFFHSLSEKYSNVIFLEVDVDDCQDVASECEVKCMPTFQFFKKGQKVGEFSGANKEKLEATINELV

[17] = biological target: T1, Thioredoxin (Homo sapiens); test: Inhibition of human recombinant Trx-1 expressed in Escherichia coli after 30 to 90 mins preincubation by insulin reduction assay in presence of thioredoxin reductase
How it was run: (§5)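 Human recombinant His-tagged Trx purified by Ni affinity and gel filtration, then dialyzed free of DTT. Trx was prereduced with TrxR and NADPH for 20 min, then preincubated with compound (2.5−20 μM) for 0−90 min at 37 °C. Reaction ran 30 min at 37 °C in Tris-HCl/EDTA pH 7.6. DTNB stop, A412. Triplicates, SD.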

[18] = biological target: T1, Thioredoxin (Homo sapiens); test: Inhibition of human recombinant Trx-1 expressed in Escherichia coli at 2.5 to 20 uM by insulin reduction assay in presence of thioredoxin reductase; settings: TDE = time-dependent effect; how it was run: as §5
Raji [19] = test: Inhibition of Trx1/TrxR in human Raji cells after 4 hrs by insulin reduction assay; assay type: cell-based
How it was run: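 Raji cells incubated with compound for 4 h, washed three times with PBS and lysed in 0.1% NP40 with protease inhibitors. Protein measured by BCA. Trx activity determined in 10 μg of total protein by kit insulin reduction with TrxR/NADPH for 20 min at 37 °C, then DTNB/guanidine stop and A412. Triplicates, n = 3, SD.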

Raji [20] = test: Induction of Trx mRNA expression in human Raji cells at 5 to 10 uM after 4 to 24 hrs by RT-PCR analysis; assay type: functional, cell-based
Raji [21] = test: Induction of Trx protein expression in human Raji cells at 10 to 20 uM after 4 to 8 hrs by Western blot analysis; assay type: functional, cell-based
How it was run: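 Raji cells exposed to compound for 4 and 8 h, washed and lysed in 0.1% NP40 with protease inhibitors. Equal protein (BCA) run on 15% SDS-PAGE and blotted to nitrocellulose, blocked in TBST with 5% BSA. Probed overnight with rabbit anti-thioredoxin and mouse anti-tubulin, then HRP secondaries for 45 min. ECL luminol/coumaric acid detection.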

[22] = biological target: T1, Thioredoxin (Homo sapiens); test: Inhibition of thioredoxin in human HeLa cells cotransfected with p-NFkB-luc assessed as inhibition of TNF/IFN-gamma-induced activation of NF-kB after 6 hrs by luciferase reporter assay; assay type: cell-based
How it was run: (§6)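 HeLa cells nucleofected with 2 μg NF-κB- or AP-1-luciferase plasmid plus CMV-Renilla, then cultured 48 h. NF-κB: TNF (10 ng/mL) + IFN-γ (100 U) together with compound for 6 h. AP-1: 4 h in medium without FBS or antibiotics, then ionomycin (1 μM) together with compound for 6 h. Dual-luciferase read-out, firefly normalized to Renilla. Triplicates, n ≥ 3, Student's t test.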

[23] = biological target: T1, Thioredoxin (Homo sapiens); test: Inhibition of thioredoxin in human HeLa cells cotransfected with p-AP1-luc assessed as inhibition of ionomycin-induced AP-1 promoter activity after 6 hrs by luciferase reporter assay; assay type: cell-based; how it was run: as §6
[24] = biological target: T1, Thioredoxin (Homo sapiens); test: Inhibition of thioredoxin in human HeLa cells assessed as decrease of H2O2 scavenging activity by measuring CM-H2DCFDA fluorescence at 10 uM after 4 hrs by flow cytometeric analysis; assay type: cell-based
How it was run: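 HeLa cells treated 4 h with 10 or 20 μM compound, then trypsinized and resuspended in PBS. H2O2 added to 1 mM final for 10 min, then 1 μL of 5 mM CM-H2DCFDA for 15 min at 37 °C. Cells washed twice and 10^4 cells analyzed by flow cytometry. Triplicates, n = 3, Student's t test.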

EMT6 [25] = test: Antitumor activity against mouse EMT6 cells allografted in BALB/c mouse assessed as reduction in tumor growth at 80 mg/kg, ip qd for 7 days; assay type: functional, organism-based; set-up: dose 80 mg/kg
How it was run: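 BALB/c mice (8−12 wk) inoculated s.c. with 3.5 × 10^5 EMT6 cells into the depilated right thigh. Controls received DMSO ip. Tumor volume measured by calipers as (longer diameter) × (shorter diameter)²/2. Survival also recorded.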

EMT6 [26] = test: Antitumor activity against mouse EMT6 cells allografted in BALB/c mouse assessed as prolongation of host survival time at 80 mg/kg, ip qd for 7 days; assay type: functional, organism-based; set-up: dose 80 mg/kg; how it was run: as §1
[27] = biological target: Thioredoxin reductase (Homo sapiens) (UniProt Q16881+Q9NNW7+Q86VQ6); settings: 2.5 to 20 uM
Mus musculus [28] = test: Toxicity in mouse EMT6 cells allografted BALB/c mouse assessed as change in body weight at 14 mg/kg, ip qd for 7 days measured on day 5; assay type: organism-based; set-up: dose 14 mg/kg, route intraperitoneal; settings: in vivo, 168 h; how it was run: as §1
Mus musculus [29] = test: Toxicity in mouse EMT6 cells allografted BALB/c mouse assessed as mortality at 14 mg/kg, ip qd for 7 days measured on day 5; assay type: organism-based; set-up: dose 14 mg/kg, route intraperitoneal; settings: in vivo, 168 h; how it was run: as §1

SMILES: C=C(COS(=O)(=O)c1ccc(C)cc1)C(=O)N(Cc1ccccc1)[C@@H](CC(C)C)C(=O)NCC(=O)OCc1ccccc1
- CC50 (EMT6 [1]): > 50 µM
- CC50 [2]: > 50 µM
- IC50 [3]: 22.3 µM

SMILES: CC(C)C[C@@H](C(=O)NCC(=O)OCc1ccccc1)N(Cc1ccccc1)C(=O)C(CI)CI
- IC50 [3]: > 50 µM

SMILES: C=C(COC(=O)c1c(C(F)(F)F)cccc1C(F)(F)F)C(=O)OC
- Stability [4]: Unstable
- CC50 (EMT6 [1]): > 25 µM
- CC50 [2]: > 25 µM
- IC50 [3]: 0.4 µM

SMILES: C=C(CBr)C(=O)N(Cc1ccccc1)[C@@H](CC(C)C)C(=O)NCC(=O)OCc1ccccc1
- CC50 (EMT6 [1]): > 50 µM
- CC50 [2]: > 50 µM
- IC50 [3]: 10 µM

SMILES: Cc1ccc(S(=O)(=O)OCC(COS(=O)(=O)c2ccc(C)cc2)C(=O)N(Cc2ccccc2)[C@@H](CC(C)C)C(=O)NCC(=O)OCc2ccccc2)cc1
- IC50 [3]: > 50 µM

SMILES: C=C(COC(=O)c1c(C(F)(F)F)cccc1C(F)(F)F)C(=O)N[C@@H](CC(C)C)C(=O)NCC(=O)OCC
- Activity (Mus musculus [5]): Non-toxic
- Activity (Mus musculus [6]): Non-toxic
- CC50 (K562): 4 µM
- CC50 (Raji [7]): 3.7 µM
- CC50 (Ramos): 3.7 µM
- CC50 [8]: 4.3 µM
- CC50 (CT26): 3.3 µM
- remaining at 5 h [9]: 20%
- Stability [10]: Stable
- solubility [11]: soluble
- Stability [12]: Unstable
- CC50 (EMT6 [1]): 5.2 µM
- CC50 [2]: 3.8 µM
- IC50 [3]: 3.3 µM
- CC50 (T-24): 5.6 µM
- CC50 at 72 h [13]: > 12.5 µM
- CC50 [14]: 2.9 µM
- CC50 at 72 h [15]: > 25 µM
- Activity [16]: Active
- inhibition [17]: Dose-dependent effect
- inhibition [18]: tde
- inhibition (Raji [19]): Active
- Activity (Raji [20]): Active
- Activity (Raji [21]): Active
- inhibition [22]: Active
- inhibition [23]: Active
- inhibition [24]: Active
- growth inhibition (GI) (EMT6 [25]): Active
- Survival (EMT6 [26]): Active
- inhibition [27]: tde

SMILES: C=C(COC(=O)c1c(Cl)cccc1Cl)C(=O)N[C@@H](CC(C)C)C(=O)NCC(=O)OCC
- solubility [11]: Insoluble
- CC50 (EMT6 [1]): 5.5 µM
- CC50 [2]: 3 µM
- IC50 [3]: 3 µM

SMILES: CCC(C)SSc1ncc[nH]1 (configuration not stated) [PX-12]
- CC50 (K562): 5.5 µM
- CC50 (Raji [7]): 8.8 µM
- CC50 (Ramos): 3.4 µM
- CC50 [8]: 5 µM
- CC50 (CT26): 5.2 µM
- CC50 (EMT6 [1]): 11.6 µM
- CC50 [2]: 3.9 µM
- IC50 [3]: 12.3 µM
- CC50 (T-24): 4.6 µM
- CC50 at 72 h [13]: > 12.5 µM
- CC50 [14]: 2.7 µM
- CC50 at 72 h [15]: > 25 µM
- Activity (Raji [20]): Active
- Activity (Raji [21]): Active
- Activity (Mus musculus [28]): Toxic
- Activity (Mus musculus [29]): Toxic
